Tested on: HEK-293T
Assay: Multiplex assay against HEK293T
Type: toxicity, cell-based
Conditions: human
In short: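 On a CQ1 microscope at 37°C and 5% CO2, live cells were imaged after compound addition. They had been stained at seeding with Hoechst33342, BioTracker Green Microtubule Cytoskeleton Dye, MitoTracker Red and Annexin V Alexa Fluor 680. CellPathfinder machine-learning gating assigned cells to Hoechst high-intensity objects or normal cells, normal cells to healthy, pyknosed or fragmented nuclei, and pyknosed cells to mitotic or apoptotic. Tubulin, mitochondrial-mass and membrane-permeability phenotypes are per cents of healthy-nucleus cells.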

[1] = 12 h, 1 µM, compound concentration 1 uM, replicate 1
[2] = 12 h, 1 µM, compound concentration 1 uM, replicate 2
[3] = 12 h, 10 µM, compound concentration 10 uM, replicate 1
[4] = 12 h, 10 µM, compound concentration 10 uM, replicate 2
[5] = 24 h, 1 µM, compound concentration 1 uM, replicate 1
[6] = 24 h, 1 µM, compound concentration 1 uM, replicate 2
[7] = 24 h, 10 µM, compound concentration 10 uM, replicate 1
[8] = 24 h, 10 µM, compound concentration 10 uM, replicate 2
[9] = 48 h, 1 µM, compound concentration 1 uM, replicate 1
[10] = 48 h, 1 µM, compound concentration 1 uM, replicate 2
[11] = 48 h, 10 µM, compound concentration 10 uM, replicate 1
[12] = 48 h, 10 µM, compound concentration 10 uM, replicate 2

S=C(NCCCc1c[nH]cn1)NCCCN(Cc1ccc(Cl)c(Cl)c1)c1ccc(Br)cn1
Population Apoptotic (%) [1]: 39% | Population Fragmented Nuclei (%) [1]: 8% | Population Healthy Nuclei (%) [1]: 78% | Population Hoechst High Intensity Objects (%) [1]: 17% | Population Membrane Permeable-Phenotype (%) [1]: 0% | Population Mitochondria Different-Phenotype (%) [1]: 50% | Population Mitotic Cells (%) [1]: 60% | Population Normal (%) [1]: 82% | Population Pyknosed Nuclei (%) [1]: 13% | Population Tubulin-Different-Phenotype (%) [1]: 36% | Total Cell Count [1]: 378 | Population Apoptotic (%) [2]: 53% | Population Fragmented Nuclei (%) [2]: 5% | Population Healthy Nuclei (%) [2]: 79% | Population Hoechst High Intensity Objects (%) [2]: 6% | Population Mitochondria Different-Phenotype (%) [2]: 58% | Population Mitotic Cells (%) [2]: 46% | Population Normal (%) [2]: 93% | Population Pyknosed Nuclei (%) [2]: 14% | Population Tubulin-Different-Phenotype (%) [2]: 35% | Total Cell Count [2]: 294 | Population Apoptotic (%) [3]: 90% | Population Fragmented Nuclei (%) [3]: 4% | Population Healthy Nuclei (%) [3]: 57% | Population Hoechst High Intensity Objects (%) [3]: 33% | Population Membrane Permeable-Phenotype (%) [3]: 0% | Population Mitochondria Different-Phenotype (%) [3]: 77% | Population Mitotic Cells (%) [3]: 9% | Population Normal (%) [3]: 66% | Population Pyknosed Nuclei (%) [3]: 38% | Population Tubulin-Different-Phenotype (%) [3]: 78% | Total Cell Count [3]: 242 | Population Apoptotic (%) [4]: 77% | Population Fragmented Nuclei (%) [4]: 8% | Population Healthy Nuclei (%) [4]: 71% | Population Hoechst High Intensity Objects (%) [4]: 19% | Population Mitochondria Different-Phenotype (%) [4]: 84% | Population Mitotic Cells (%) [4]: 22% | Population Normal (%) [4]: 80% | Population Pyknosed Nuclei (%) [4]: 19% | Total Cell Count [4]: 229 | Population Apoptotic (%) [5]: 39% | Population Fragmented Nuclei (%) [5]: 10% | Population Healthy Nuclei (%) [5]: 73% | Population Hoechst High Intensity Objects (%) [5]: 22% | Population Membrane Permeable-Phenotype (%) [5]: 0% | Population Mitochondria Different-Phenotype (%) [5]: 45% | Population Mitotic Cells (%) [5]: 60% | Population Normal (%) [5]: 77% | Population Pyknosed Nuclei (%) [5]: 16% | Population Tubulin-Different-Phenotype (%) [5]: 32% | Total Cell Count [5]: 326 | Population Apoptotic (%) [6]: 41% | Population Fragmented Nuclei (%) [6]: 9% | Population Healthy Nuclei (%) [6]: 81% | Population Hoechst High Intensity Objects (%) [6]: 13% | Population Mitochondria Different-Phenotype (%) [6]: 48% | Population Mitotic Cells (%) [6]: 58% | Population Normal (%) [6]: 86% | Population Pyknosed Nuclei (%) [6]: 9% | Total Cell Count [6]: 301 | Population Apoptotic (%) [7]: 85% | Population Fragmented Nuclei (%) [7]: 11% | Population Healthy Nuclei (%) [7]: 49% | Population Hoechst High Intensity Objects (%) [7]: 48% | Population Membrane Permeable-Phenotype (%) [7]: 1% | Population Mitochondria Different-Phenotype (%) [7]: 75% | Population Mitotic Cells (%) [7]: 14% | Population Normal (%) [7]: 51% | Population Pyknosed Nuclei (%) [7]: 39% | Population Tubulin-Different-Phenotype (%) [7]: 78% | Total Cell Count [7]: 237 | Population Apoptotic (%) [8]: 82% | Population Fragmented Nuclei (%) [8]: 16% | Population Healthy Nuclei (%) [8]: 59% | Population Hoechst High Intensity Objects (%) [8]: 39% | Population Membrane Permeable-Phenotype (%) [8]: 0% | Population Mitochondria Different-Phenotype (%) [8]: 82% | Population Mitotic Cells (%) [8]: 17% | Population Normal (%) [8]: 61% | Population Pyknosed Nuclei (%) [8]: 23% | Total Cell Count [8]: 200 | Population Apoptotic (%) [9]: 47% | Population Fragmented Nuclei (%) [9]: 14% | Population Healthy Nuclei (%) [9]: 65% | Population Hoechst High Intensity Objects (%) [9]: 36% | Population Membrane Permeable-Phenotype (%) [9]: 3% | Population Mitochondria Different-Phenotype (%) [9]: 38% | Population Mitotic Cells (%) [9]: 52% | Population Normal (%) [9]: 63% | Population Pyknosed Nuclei (%) [9]: 19% | Population Tubulin-Different-Phenotype (%) [9]: 29% | Total Cell Count [9]: 307 | Population Apoptotic (%) [10]: 36% | Population Fragmented Nuclei (%) [10]: 17% | Population Healthy Nuclei (%) [10]: 73% | Population Hoechst High Intensity Objects (%) [10]: 27% | Population Membrane Permeable-Phenotype (%) [10]: 0% | Population Mitochondria Different-Phenotype (%) [10]: 32% | Population Mitotic Cells (%) [10]: 63% | Population Normal (%) [10]: 72% | Population Pyknosed Nuclei (%) [10]: 9% | Population Tubulin-Different-Phenotype (%) [10]: 19% | Total Cell Count [10]: 277 | Population Apoptotic (%) [11]: 84% | Population Fragmented Nuclei (%) [11]: 23% | Population Healthy Nuclei (%) [11]: 23% | Population Hoechst High Intensity Objects (%) [11]: 75% | Population Membrane Permeable-Phenotype (%) [11]: 0% | Population Mitochondria Different-Phenotype (%) [11]: 86% | Population Mitotic Cells (%) [11]: 15% | Population Normal (%) [11]: 24% | Population Pyknosed Nuclei (%) [11]: 52% | Population Tubulin-Different-Phenotype (%) [11]: 53% | Total Cell Count [11]: 256 | Population Apoptotic (%) [12]: 75% | Population Fragmented Nuclei (%) [12]: 21% | Population Hoechst High Intensity Objects (%) [12]: 67% | Population Mitochondria Different-Phenotype (%) [12]: 80% | Population Mitotic Cells (%) [12]: 25% | Population Normal (%) [12]: 32% | Population Pyknosed Nuclei (%) [12]: 55% | Population Tubulin-Different-Phenotype (%) [12]: 40% | Total Cell Count [12]: 203

From ChEMBL document CHEMBL5058577, “EUbOPEN Chemogenomics Library 2 (Multiplex)” (2022)
